High-throughput results from PubChem.
This is a sample that favours compounds with a hit; in the whole collection about 3.8% have one here.
CHO parental Ca: signal in parental CHO cells, OX1R antagonist counter-screen. parental CHO-K1, ATP-induced calcium, Fluo-8 fluorescence. inhibition, % at 5.6 µM. 0.63% of 330,000 active;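 active = inhibition above that plate's mean sample inhibition plus 3 SD, cut at about 26% in these data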;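 also: 0% = ATP-challenged DMSO wells and 100% = DMSO wells without ATP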
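Test system: untransfected parental CHO cell line; also added: ATP stimulus; dosing: 5.6 µM, single dose; signal: calcium-sensitive Fluo-8 fluorescence; measure: percent inhibition of ATP-evoked calcium rise, normalized to controls; benchmarks: low control ATP plus DMSO, high control DMSO only; replication: one well per compound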
OX1R antag-1: blocks the human orexin 1 receptor; O43613; OX1R-expressing cells, FRET antagonist read-out; inhibition, % at 6.6 µM; 1.8% of 330,000 active; in the data active = inhibition mostly above about 38%, no sharp cut-off; inactive = mostly below about 40%;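 also: 0% = agonist challenge alone and 100% = reference antagonist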
Target sequence (O43613 whole entry, looked up): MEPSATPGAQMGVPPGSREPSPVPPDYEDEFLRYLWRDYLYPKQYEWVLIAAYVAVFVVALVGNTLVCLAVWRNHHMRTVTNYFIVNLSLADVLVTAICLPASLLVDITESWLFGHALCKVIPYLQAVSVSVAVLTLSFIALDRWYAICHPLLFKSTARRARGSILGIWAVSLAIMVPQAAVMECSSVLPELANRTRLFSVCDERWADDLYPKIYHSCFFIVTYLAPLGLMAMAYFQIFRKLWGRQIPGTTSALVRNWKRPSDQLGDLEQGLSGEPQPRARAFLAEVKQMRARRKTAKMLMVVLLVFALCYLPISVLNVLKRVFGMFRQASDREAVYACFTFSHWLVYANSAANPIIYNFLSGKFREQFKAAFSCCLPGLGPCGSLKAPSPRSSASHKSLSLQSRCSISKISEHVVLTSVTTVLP
GPR7 antagonist: human neuropeptides B/W receptor 1 antagonism. 1.1% of 290,000 active. GPR7-expressing cells, fluorescence antagonist assay. inhibition, % at 4.4 µM; in the data active = inhibition above about 16%, passing the limit was not always enough;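 also: cells stimulated with the agonist NPW; 0% = agonist with vehicle and 100% = vehicle without agonist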
MPTP block: permeability transition pore inhibition; isolated mouse mitochondria, Ca2+ swelling absorbance, 30 min; inhibition, % at 10 µM; 1.4% of 360,000 active;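 active = inhibition of 50% or more, scaled per plate between neutral and stimulator controls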;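 also: 0% = DMSO wells given calcium and 100% = 1 mM EGTA wells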
OX1R antag-2: human HCRTR1 antagonism; O43613; CHO/OX1R cells, Fluo-8 calcium fluorescence, orexin A; inhibition, % at 5 µM; AID 434989; 0.43% of 330,000 active;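 active = inhibition above its plate's threshold, mean inhibition of all tested compounds on the plate plus 3 SD, cut at about 37% in these data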;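 also: 0% = orexin A challenge wells and 100% = SB-334867-A antagonist wells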
GPR7 antag cf: human GPR7 antagonism, confirmation assay; shares compounds with GPR7 antagonist; GPR7-expressing cells, calcium fluorescence antagonist mode; inhibition, % at 4.4 µM; 52% of 2,400 active; in the data active = inhibition above about 24%;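 also: stimulated with the GPR7 agonist NPW; 0% = agonist plus vehicle and 100% = vehicle alone without agonist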
MCHR1 antag: MCHR1 (human) antagonism in GPR7 counter-screen | inhibition, % at 4.4 µM | MCHR1-expressing cells, fluorescence antagonist assay | 62% of 2,400 active | shares compounds with GPR7 antagonist;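 also: 0% = vehicle with agonist and 100% = vehicle without agonist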
MPTP counter: mitochondrial membrane potential, counter-screen | shares compounds with MPTP block | isolated mitochondria, Rhodamine 123 fluorescence | inhibition, % at 10 µM | 78% of 5,000 active | AID 624504;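 also: 0% = DMSO vehicle and 100% = positive control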
MPTP swell DR: dose response confirmation of mitochondrial permeability transition pore inhibitors | shares compounds with MPTP block | 58% of 780 active | IC50, µM | AID 651561 | isolated mitochondria swelling, absorbance; in the data active = IC50 below about 20 µM
MPTP counter DR: MPTP inhibitor counter-screen activity, dose response | shares compounds with MPTP block | isolated mitochondria counterscreen, fluorescence read-out | IC50, µM | 49% of 780 active; in the data active = IC50 below about 80 µM
Active calls of the source: *; i = inactive; / = not tested or not shown. Rule as the data show it, unless noted: active = inhibition above about 22%; inactive = the rest.

SMILES	CHO parental Ca	OX1R antag-1	GPR7 antagonist	MPTP block	OX1R antag-2	GPR7 antag cf	MCHR1 antag	MPTP counter	others
CC(C)NC(=O)OC1CC2CC1[C@H]1CCCCN1C2=O (some centres not stated)	/	/	/	3	/	/	/	/
O=C(Nc1cccc2ccccc12)c1ccccc1	-14	4	-5	0	-5	/	/	/
N#CC(c1ccc(Cl)cc1)c1ccc2c(C(F)(F)F)cc(C(F)(F)F)nc2n1 (configuration not stated)	18	38	33*	87*	26	59*	50*	108*
O=S(=O)(c1ccc(Br)cc1)N1CCN(c2cc(-c3ccccc3)nc3ncnn23)CC1	-17	14	-11	1	-36	/	/	/
C=CCOc1ccccc1CN1CCCC(CCC(=O)N(C)CCc2ccccn2)C1 (configuration not stated)	-22	19	-13	-1	-13	/	/	/
CC(=O)N=c1c(C#N)cc2c(=O)n3ccccc3nc2n1CCCOC(C)C	-6	31	-9	0	-8	/	/	/
CC(C)CC(=O)NC(Nc1ccc([N+](=O)[O-])cc1)C(Cl)(Cl)Cl (configuration not stated)	-3	15	26*	90*	-6	14	45*	96*
COC(=O)c1c(C)[nH]c(C=O)c1-c1ccccc1	-12	11	-13	2	-12	/	/	/
Cc1cc(C)nc(/N=C(\N)Nc2cccc(OCc3ccccc3)c2)n1	40*	9	97*	83*	73*	91*	105*	64*
COc1cc(C(=O)OCC(=O)c2c[nH]c3ccccc23)ccc1OCC(=O)N1CCOCC1	-2	1	9	2	-15	/	/	/
CCOc1ccc(S(=O)(=O)n2cc(F)c(=O)[nH]c2=O)cc1	-4	14	-8	-1	-7	/	/	/
CCN(CC)CCCNc1ccc(-c2nnc(-c3ccc(OCC(C)C)cc3)o2)cn1	-5	18	38*	91*	-2	22	48*	-5
Cc1ccc(S(=O)(=O)N(CC2CO2)c2cc(Cl)ccc2Cl)cc1 (configuration not stated)	-14	13	-8	-2	-25	/	/	/
O=C(NCc1ccncc1)c1ccc(OCc2ccccc2)cc1	-5	10	-1	1	-4	/	/	/
COc1cc(C2C(N3C(=O)c4ccccc4C3=O)C(=O)N2c2cccc(C)c2)cc(OC)c1OC (configuration not stated)	/	/	-11	/	/	/	/	/
O=C1CN(C(=O)CSc2nc(-c3ccccc3)cs2)c2ccccc2N1	-19	36	-8	0	-1	/	/	/
COc1cccc(-c2csc(N3CCN(C(=O)NC45CC6CC(CC(C6)C4)C5)CC3)n2)c1	-5	11	-11	2	-27	/	/	/
CCOc1ccc(CN(C)CC(O)COC(c2ccc(OC)cc2)c2ccc(OC)cc2)cc1 (configuration not stated)	7	0	31*	67*	-2	33*	45*	0	MPTP swell DR=15*;MPTP counter DR=48*
COc1cc(CNCCc2c[nH]c3ccccc23)ccc1OCc1ccccc1F	6	7	24	1	12	/	/	/
S=C(NCc1ccccc1)Nc1ccc(Cl)cc1	13	13	21*	72*	11	18	43*	81*
CC(NCCC(c1ccccc1)c1ccccc1)c1ccccc1 (configuration not stated)	0	16	28*	94*	-24	51*	55*	-2
COCCNC(=O)C1(C)CCCN(C(=O)c2ccccc2OC(F)(F)F)C1 (configuration not stated)	/	/	/	0	/	/	/	/
Cc1cc(N2CCC(C)CC2)nc(NCc2ccccc2)n1	-16	15	30*	91*	-14	58*	83*	111*
O=C(Nc1cccc(S(=O)(=O)Nc2ccc(Cl)cc2)c1)c1ccc(Cl)nc1	11	44	24*	92*	-3	66*	70*	80*
Cc1ccc(NC(=O)C2CCN(S(=O)(=O)c3ccc(N4CCCC4=O)cc3)CC2)cc1Cl	64*	11	38*	102*	32	52*	61*	108*
SMILES	CHO parental Ca	OX1R antag-1	GPR7 antagonist	MPTP block	OX1R antag-2	GPR7 antag cf	MCHR1 antag	MPTP counter	others
OCCN1CCN(CC(O)COc2ccc(C34CC5CC(CC(C5)C3)C4)cc2)CC1 (configuration not stated)	9	10	40*	91*	-7	35*	51*	-9	MPTP swell DR=4.1*;MPTP counter DR=55*
CCOC(=O)c1sc(NC(=O)CSc2nccc(C)n2)c(C#N)c1C	-2	9	-1	-1	4	/	/	/
CC(C)(C)C(=O)Nc1ccc(Sc2ccc([N+](=O)[O-])cc2)cc1	10	26	25*	96*	24	23	69*	93*
CCOC(=O)c1sc2c(c1C)c(=O)n(Cc1ccccc1)c(=O)n2CCN(C)C	-15	5	10	2	-18	/	/	/
CCC(NC(=O)c1ccc2nc(Cc3ccc(OC)cc3)oc2c1)c1ccncc1 (configuration not stated)	24	19	46*	66*	3	39*	70*	76*
CCOC(=O)C1(CCOc2ccccc2)CCN(Cc2cccc(OC)c2OC)CC1	37*	22	32*	75*	-17	24*	54*	33*
Cc1cc([N+](=O)[O-])cc(C)c1OCC(=O)N/N=C/c1ccc(OC(=O)c2ccccc2)cc1	-2	11	/	-8	2	/	9	/
COc1ccc(Oc2ccc(/C=C/C(=O)c3ccc(O)cc3)cc2[N+](=O)[O-])cc1	5	43	26*	88*	5	77*	87*	66*
CC1=NN(c2ccccc2)C(=O)/C1=C\C=C\c1ccccc1	-21	26	-15	0	-20	/	/	/
S=C(NCc1ccc(Cl)cc1)NC1CCN(Cc2ccccc2)CC1	8	14	25*	71*	4	40*	64*	24*
CCN(CC#CCC(O)(c1ccccc1)C1CCCC1)C(C)C (configuration not stated)	-22	20	29*	78*	-18	3	-1	-4	MPTP swell DR=i;MPTP counter DR=>80
COc1cccc(C(=O)NCCS(=O)(=O)NCc2ccc(Cl)cc2)c1	-17	25	/	0	-19	/	/	/
c1ccc(CCNc2ccnc3cc4ccccc4cc23)cc1	/	/	37*	101*	/	45*	75*	106*
O=C(O)/C=C1\NC(=O)c2ccccc21	-4	20	-9	-3	-11	/	/	/
CCc1cc2c(NCc3ccccc3)nc(C)nc2s1	22	36	23*	91*	-14	17	38*	65*
